Test results: ChEMBL document CHEMBL4689842, “EUbOPEN Chemogenomics Library wave 1” (2021)
Values joined by “and” are separate entries in the source; they are usually repeats but may differ in a detail not shown here. Equal entries are not always repeated.

System: Fibroblast
Experiment: Multiplex assay against human fibroblast
Format: toxicity, cell-based
In short: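 Live cells were stained at seeding with Hoechst33342, BioTracker Green Microtubule Cytoskeleton Dye, MitoTracker Red and Annexin V Alexa Fluor 680, then imaged on a CQ1 microscope at 37°C and 5% CO2 after compound addition. CellPathfinder machine-learning gating split cells into Hoechst high-intensity objects or normal cells. Normal cells were split into healthy, pyknosed or fragmented nuclei, and pyknosed cells into mitotic or apoptotic. Tubulin, mitochondrial-mass and membrane-permeability phenotypes are per cents of healthy-nucleus cells.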

[1] = 12 h, 1 µM, compound concentration 1 uM, replicate 1
[2] = 12 h, 1 µM, compound concentration 1 uM, replicate 2
[3] = 12 h, 10 µM, compound concentration 10 uM, replicate 1
[4] = 12 h, 10 µM, compound concentration 10 uM, replicate 2
[5] = 24 h, 1 µM, compound concentration 1 uM, replicate 1
[6] = 24 h, 1 µM, compound concentration 1 uM, replicate 2
[7] = 24 h, 10 µM, compound concentration 10 uM, replicate 1
[8] = 24 h, 10 µM, compound concentration 10 uM, replicate 2
[9] = 48 h, 1 µM, compound concentration 1 uM, replicate 1
[10] = 48 h, 1 µM, compound concentration 1 uM, replicate 2
[11] = 48 h, 10 µM, compound concentration 10 uM, replicate 1
[12] = 48 h, 10 µM, compound concentration 10 uM, replicate 2

SMILES: O=C(NCCCC1CCCCC1)c1ccc(CNC(=O)c2cnn(-c3ccccc3)c2C(F)(F)F)cc1 [SR-321]
- Population Apoptotic (%) [1]: 68% [middle of 4 runs]
- Population Fragmented Nuclei (%) [1]: 20% and 21% and 28%
- Population Healthy Nuclei (%) [1]: 35% and 39% and 42%
- Population Hoechst High Intensity Objects (%) [1]: 12% and 11% and 10%
- Population Mitochondria Different-Phenotype (%) [1]: 13% [middle of 4 runs]
- Population Mitotic Cells (%) [1]: 36% [middle of 4 runs]
- Population Normal (%) [1]: 87% and 88% and 89%
- Population Pyknosed Nuclei (%) [1]: 39% [middle of 4 runs]
- Total Cell Count [1]: 176 [middle of 4 runs]
- Population Membrane Permeable-Phenotype (%) [2]: 14% and 0% and 22%
- Population Normal (%) [2]: 91% and 78% and 92% and 56%
- Population Pyknosed Nuclei (%) [2]: 5% and 6% and 4%
- Total Cell Count [2]: 72 [middle of 4 runs]
- Population Apoptotic (%) [3]: 50% and 60% and 77%
- Population Fragmented Nuclei (%) [3]: 23% [middle of 4 runs]
- Population Healthy Nuclei (%) [3]: 36% and 34% and 55%
- Population Hoechst High Intensity Objects (%) [3]: 10% and 9% and 6%
- Population Mitotic Cells (%) [3]: 49% [middle of 4 runs]
- Population Normal (%) [3]: 89% and 90% and 93%
- Population Pyknosed Nuclei (%) [3]: 46% and 38% and 43%
- Total Cell Count [3]: 161 [middle of 4 runs]
- Population Healthy Nuclei (%) [4]: 71% and 66% and 69%
- Population Membrane Permeable-Phenotype (%) [4]: 5% and 2% and 0%
- Population Mitotic Cells (%) [4]: 80% and 81% and 44%
- Population Normal (%) [4]: 73% and 94% and 91% and 70%
- Total Cell Count [4]: 103 [middle of 4 runs]
- Population Apoptotic (%) [5]: 31% and 58% and 66%
- Population Fragmented Nuclei (%) [5]: 20% [middle of 4 runs]
- Population Healthy Nuclei (%) [5]: 48% [middle of 4 runs]
- Population Hoechst High Intensity Objects (%) [5]: 13% [middle of 4 runs]
- Population Mitochondria Different-Phenotype (%) [5]: 6% [middle of 4 runs]
- Population Mitotic Cells (%) [5]: 68% and 41% and 33%
- Population Normal (%) [5]: 86% and 90% and 82% and 87%
- Population Pyknosed Nuclei (%) [5]: 33% [middle of 4 runs]
- Total Cell Count [5]: 174 [middle of 4 runs]
- Population Membrane Permeable-Phenotype (%) [6]: 4% [middle of 4 runs]
- Population Mitochondria Different-Phenotype (%) [6]: 19% and 12% and 7%
- Population Mitotic Cells (%) [6]: 100% and 40% and 60%
- Population Normal (%) [6]: 85% and 95% and 89% and 56%
- Total Cell Count [6]: 79 [middle of 4 runs]
- Population Apoptotic (%) [7]: 50% and 57% and 51% and 64%
- Population Fragmented Nuclei (%) [7]: 16% and 31% and 23%
- Population Healthy Nuclei (%) [7]: 42% [middle of 4 runs]
- Population Hoechst High Intensity Objects (%) [7]: 12% [middle of 4 runs]
- Population Mitotic Cells (%) [7]: 49% and 42% and 48% and 35%
- Population Normal (%) [7]: 85% and 90% and 89% and 87%
- Population Pyknosed Nuclei (%) [7]: 46% and 36% and 34%
- Total Cell Count [7]: 148 [middle of 4 runs]
- Population Apoptotic (%) [8]: 33% and 44%
- Population Fragmented Nuclei (%) [8]: 20% and 42%
- Population Healthy Nuclei (%) [8]: 67% and 65% and 40%
- Population Membrane Permeable-Phenotype (%) [8]: 4% [middle of 4 runs]
- Population Mitotic Cells (%) [8]: 50% and 66% and 55%
- Population Normal (%) [8]: 93% and 81% and 92% and 63%
- Population Pyknosed Nuclei (%) [8]: 15% [middle of 4 runs]
- Total Cell Count [8]: 103 [middle of 4 runs]
- Population Apoptotic (%) [9]: 75% and 54% and 59%
- Population Fragmented Nuclei (%) [9]: 29% and 25% and 21%
- Population Healthy Nuclei (%) [9]: 44% and 51% and 53%
- Population Hoechst High Intensity Objects (%) [9]: 16% and 14% and 15%
- Population Membrane Permeable-Phenotype (%) [9]: 36% and 26% and 20%
- Population Mitochondria Different-Phenotype (%) [9]: 2% and 6%
- Population Mitotic Cells (%) [9]: 24% and 45% and 40%
- Population Normal (%) [9]: 83% and 85% and 84%
- Population Pyknosed Nuclei (%) [9]: 26% and 22% and 24%
- Population Tubulin-Different-Phenotype (%) [9]: 38% and 34% and 20%
- Total Cell Count [9]: 132 and 170 and 130
- Population Fragmented Nuclei (%) [10]: 14% and 19% and 13%
- Population Healthy Nuclei (%) [10]: 85% and 80%
- Population Hoechst High Intensity Objects (%) [10]: 13% and 9%
- Population Membrane Permeable-Phenotype (%) [10]: 16% and 10%
- Population Mitochondria Different-Phenotype (%) [10]: 1% and 0%
- Population Mitotic Cells (%) [10]: 0%
- Population Normal (%) [10]: 86% and 90%
- Population Pyknosed Nuclei (%) [10]: 1% and 0%
- Population Tubulin-Different-Phenotype (%) [10]: 28% and 17% and 14%
- Total Cell Count [10]: 116 and 92 and 152
- Population Apoptotic (%) [11]: 63% and 65% and 75%
- Population Fragmented Nuclei (%) [11]: 27% and 40% and 39%
- Population Healthy Nuclei (%) [11]: 39% and 42%
- Population Hoechst High Intensity Objects (%) [11]: 15% and 13% and 9%
- Population Membrane Permeable-Phenotype (%) [11]: 15% and 23% and 22%
- Population Mitochondria Different-Phenotype (%) [11]: 10% and 23% and 14%
- Population Mitotic Cells (%) [11]: 36% and 35% and 24%
- Population Normal (%) [11]: 84% and 86% and 90%
- Population Pyknosed Nuclei (%) [11]: 33% and 16% and 21%
- Population Tubulin-Different-Phenotype (%) [11]: 46% and 52% and 68%
- Total Cell Count [11]: 117 and 138 and 152
- Population Apoptotic (%) [12]: 50% and 100%
- Population Fragmented Nuclei (%) [12]: 21%
- Population Healthy Nuclei (%) [12]: 68% and 76% and 75%
- Population Hoechst High Intensity Objects (%) [12]: 8% and 14%
- Population Mitochondria Different-Phenotype (%) [12]: 7% and 5% and 11%
- Population Normal (%) [12]: 91% and 85%
- Population Tubulin-Different-Phenotype (%) [12]: 67% and 60% and 42%
- Total Cell Count [12]: 108 and 85 and 70
